Experimental data of several laboratories.
Lines come from different studies, so protocols differ.
LDHA: L-lactate dehydrogenase A chain (LDHA, Homo sapiens, UniProt P00338)
PRMT3: Protein arginine N-methyltransferase 3 (PRMT3, Homo sapiens, UniProt O60678)
TDP1: Tyrosyl-DNA phosphodiesterase 1 (TDP1, Homo sapiens, UniProt Q9NUW8)
SLC22A6: Solute carrier family 22 member 6 (SLC22A6, Homo sapiens, UniProt Q4U2R8)

| Structure (SMILES) | target | observed | action | method | pH | IC50 |
| --- | --- | --- | --- | --- | --- | --- |
| O=C(O)c1ccc(CN2C(=O)c3cccc(NC(=O)c4ccc(Cl)s4)c3C2=O)cc1 | LDHA | enzyme activity | inhibitor | – | – | 0.308 µM |
| CNC(=O)c1cc2c(Oc3ccc(NC(=O)C4(C(=O)Nc5ccc(F)cc5)CC4)cc3)ccnc2cc1OC | Homeodomain-interacting protein kinase 4 (HIPK4, Homo sapiens, UniProt Q8NE63) | enzyme activity | inhibitor | radiometric | – | 0.003 µM |
| CC1(C)C(/C=C/C=C2/N(CCCc3ccccc3)c3ccc4ccccc4c3C2(C)C)=[N+](CCCc2ccccc2)c2ccc3ccccc3c21 | PRMT3 | enzyme activity | inhibitor | radiometric | – | 0.72 µM |
| Cc1nc2ccc(NC(=O)CCNC(=O)CCCc3ccc(CC(C(=O)O)C(=O)O)cc3)cc2s1 | LDHA | enzyme activity | inhibitor | – | – | 1.2 µM |
| CSc1ccc(/C=C2/C(C)=C(CC(=O)O)c3cc(F)ccc32)cc1 | Cone cGMP-specific 3',5'-cyclic phosphodiesterase subunit alpha' (PDE6C, Homo sapiens, UniProt P51160) | enzyme activity | inhibitor | – | – | > 100 µM |
| CCN(CC)CCCOc1cc2cc3c(cc2c2nc(OC)c4cc(OC)c(OC)cc4c12)OCO3 | TDP1 | enzyme activity | inhibitor | – | – | 5.5 to 13 µM |
| COc1cc(-c2cc(=O)c3c(O)c(OC)c(O[C@@H]4O[C@H](CO)[C@@H](O)[C@H](O)[C@H]4O)cc3o2)ccc1O | LDHA | enzyme activity | inhibitor | – | pH 7.4 | 153 µM |
| Cc1c(C)c2c(c(C)c1O)CCC(C)(COc1ccc(CC3SC(=O)NC3=O)cc1)O2 (stereo not shown) | Peroxisome proliferator-activated receptor delta (PPARD, Homo sapiens, UniProt Q03181) | enzyme activity | inhibitor | – | – | 46 µM |
| CCOc1ccc2c(-c3cc(C)nc(Nc4cc(OC)cc(C(F)(F)F)c4)n3)cnn2n1 | Homeodomain-interacting protein kinase 3 (HIPK3, Homo sapiens, UniProt Q9H422) | enzyme activity | inhibitor | – | – | > 10 µM |
| O=C(O)c1ccc(Nc2c(-c3ccc(S(=O)(=O)O)cc3)nc3ccccn23)cc1 | TDP1 | enzyme activity | inhibitor | – | – | > 100 µM |
| Cc1cccc(Nc2ccccc2C(=O)O)c1C | SLC22A6 | transporter uptake | inhibitor | – | – | 1.08 µM |
| O=C(/C=C/c1ccc(O)cc1)c1ccc(O)cc1O | Amine oxidase [flavin-containing] A (MAOA, Homo sapiens, UniProt P21397) | enzyme activity | inhibitor | – | – | 22.7 µM |
| CCS(=O)(=O)N1CC(CC#N)(n2cc(-c3ncnc4[nH]ccc34)cn2)C1 | SLC22A6 | transporter uptake | inhibitor | – | – | > 100 µM |
| Fc1ccc(CN(CC(F)(F)F)C2CCN(CCCc3c[nH]c4ccc(Cn5cncn5)cc34)CC2)cc1 | Voltage-dependent T-type calcium channel subunit alpha-1I (CACNA1I, Homo sapiens, UniProt Q9P0X4) | ion current | – | patch clamp | – | 0.0007 µM |
| Nc1ncnc2c1ncn2[C@@H]1O[C@H](CSCCNC(=O)NCc2ccccc2)[C@@H](O)[C@H]1O | Protein arginine N-methyltransferase 5 (PRMT5, Homo sapiens, UniProt O14744) | enzyme activity | inhibitor | radiometric | – | < 2.4 µM |
| CC1=C[C@@]2(C[C@H](C)[C@H]3CC=C(CO)C(=O)[C@@H]3O2)OC1=O | Tyrosine-protein phosphatase non-receptor type 1 (PTPN1, Homo sapiens, UniProt P18031) | enzyme activity | inhibitor | – | – | 41.1 µM |
| Nc1ncnc2c1ncn2[C@@H]1O[C@H](CSCCNC(=O)NCCc2ccccc2)[C@@H](O)[C@H]1O | PRMT3 | enzyme activity | inhibitor | fluorescence | – | > 100 µM |
| C[C@@H]1C[C@H]2O[C@@H]2CC/C=C/C(=O)Cc2cc(O)cc(O)c2C(=O)O1 | Mitogen-activated protein kinase kinase kinase 7 (MAP3K7, Homo sapiens, UniProt O43318) | enzyme activity | inhibitor | ATP luminescence | – | > 10 µM |
| CCn1ncc2c1-c1cnc(N)c(c1)O[C@H](C)c1cc(F)ccc1-c1nn(C)nc1C2 | High affinity nerve growth factor receptor (NTRK1, Homo sapiens, UniProt P04629) | enzyme activity | inhibitor | radiometric | – | 0.144 µM |
